{
  "source": "ChEMBL document CHEMBL4145647",
  "about": "“Aniline-Tetramic Acids from the Deep-Sea-Derived Fungus Cladosporium sphaerospermum L3P3 Cultured with the HDAC Inhibitor SAHA” (J Nat Prod, 2018)",
  "key": {"HL-60": {"test_system": "HL-60", "experiment": "Cytotoxicity against human HL60 cells after 72 hrs by MTT assay", "type": "functional, cell-based", "details": "HL-60, 72 h", "outline": "(§1)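 Cells were checked for viability by Trypan blue counting, then plated at 8000 cells/well and exposed to test solution for 72 h. MTT reagents were then added, followed by a further 10 h incubation. Absorbance was read at 570 nm and IC50 reported in μM. Doxorubicin was the positive control.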"}, "MGC-803": {"test_system": "MGC-803", "experiment": "Cytotoxicity against human MGC803 cells after 72 hrs by SRB assay", "details": "MGC-803, 72 h"}, "K562": {"test_system": "K562", "experiment": "Cytotoxicity against human K562 cells after 72 hrs by MTT assay", "type": "functional, cell-based", "details": "K562, 72 h", "outline": "as §1"}, "HCT-116": {"test_system": "HCT-116", "experiment": "Cytotoxicity against human HCT116 cells after 72 hrs by SRB assay", "details": "HCT-116, 72 h"}, "SH-SY5Y": {"test_system": "SH-SY5Y", "experiment": "Cytotoxicity against human SH-SY5Y cells after 72 hrs by SRB assay"}, "PC-3": {"test_system": "PC-3", "experiment": "Cytotoxicity against human PC3 cells after 72 hrs by SRB assay", "details": "PC-3, 72 h"}},
  "note": "Counter-ions that a name gives are not always drawn.",
  "data": [
    {"smiles": "CO[C@@H](CC(Nc1ccccc1)=C1C(=O)NC(=C(C)C)C1=O)C[C@H](C)O", "values": [
      {"measurement": "IC50", "setting": "HL-60", "result": "> 30", "unit": "µM"},
      {"measurement": "IC50", "setting": "MGC-803", "result": "> 30", "unit": "µM"},
      {"measurement": "IC50", "setting": "K562", "result": "> 30", "unit": "µM"},
      {"measurement": "IC50", "setting": "HCT-116", "result": "> 30", "unit": "µM"},
      {"measurement": "IC50", "setting": "SH-SY5Y", "result": "> 30", "unit": "µM"},
      {"measurement": "IC50", "setting": "PC-3", "result": "> 30", "unit": "µM"}
    ]},
    {"smiles": "CO[C@H](CC(Nc1ccccc1)=C1C(=O)NC(=C(C)C)C1=O)C[C@H](C)O", "values": [
      {"measurement": "IC50", "setting": "HL-60", "result": 2.8, "unit": "µM"},
      {"measurement": "IC50", "setting": "MGC-803", "result": 19, "unit": "µM"},
      {"measurement": "IC50", "setting": "K562", "result": 4.1, "unit": "µM"},
      {"measurement": "IC50", "setting": "HCT-116", "result": 11, "unit": "µM"},
      {"measurement": "IC50", "setting": "SH-SY5Y", "result": 12, "unit": "µM"},
      {"measurement": "IC50", "setting": "PC-3", "result": 13, "unit": "µM"}
    ]},
    {"smiles": "CC(C)=C1NC(=O)C(=C(C[C@H](C[C@H](C)O)Nc2ccccc2)Nc2ccccc2)C1=O", "values": [
      {"measurement": "IC50", "setting": "HL-60", "result": 7.5, "unit": "µM"},
      {"measurement": "IC50", "setting": "MGC-803", "result": "> 30", "unit": "µM"},
      {"measurement": "IC50", "setting": "K562", "result": 5.9, "unit": "µM"},
      {"measurement": "IC50", "setting": "HCT-116", "result": 14, "unit": "µM"},
      {"measurement": "IC50", "setting": "SH-SY5Y", "result": "> 30", "unit": "µM"},
      {"measurement": "IC50", "setting": "PC-3", "result": 18, "unit": "µM"}
    ]},
    {"smiles": "CC(C)=C1NC(=O)C(=C(C[C@@H](C[C@H](C)O)Nc2ccccc2)Nc2ccccc2)C1=O", "values": [
      {"measurement": "IC50", "setting": "HL-60", "result": 7.8, "unit": "µM"},
      {"measurement": "IC50", "setting": "MGC-803", "result": "> 30", "unit": "µM"},
      {"measurement": "IC50", "setting": "K562", "result": 6.8, "unit": "µM"},
      {"measurement": "IC50", "setting": "HCT-116", "result": "> 30", "unit": "µM"},
      {"measurement": "IC50", "setting": "SH-SY5Y", "result": "> 30", "unit": "µM"},
      {"measurement": "IC50", "setting": "PC-3", "result": "> 30", "unit": "µM"}
    ]},
    {"smiles": "COc1cccc2c1C(=O)c1c(O)c3c(c(O)c1C2=O)C[C@@](O)(C(=O)CO)C[C@@H]3O[C@H]1C[C@H](N)[C@H](O)[C@H](C)O1", "note": "[DOXORUBICIN HYDROCHLORIDE]", "values": [
      {"measurement": "IC50", "setting": "PC-3", "result": 1, "unit": "µM"}
    ]},
    {"smiles": "CC(C)=C1NC(=O)C(=C2C=CC[C@H](C)O2)C1=O", "values": [
      {"measurement": "IC50", "setting": "HL-60", "result": 6.6, "unit": "µM"},
      {"measurement": "IC50", "setting": "MGC-803", "result": 22, "unit": "µM"},
      {"measurement": "IC50", "setting": "K562", "result": 4.5, "unit": "µM"},
      {"measurement": "IC50", "setting": "HCT-116", "result": 12, "unit": "µM"},
      {"measurement": "IC50", "setting": "SH-SY5Y", "result": 15, "unit": "µM"},
      {"measurement": "IC50", "setting": "PC-3", "result": 11, "unit": "µM"}
    ]}
  ]
}
